STAT3 activator = STAT3 signaling activation; U3A cells, IL-6 STAT3-luciferase reporter, luminescence; 100% = signal with IL-6 EC80 alone; activation (% of control), % at 5.6 µM; 190,000 tested, 0.91% active;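 active = activation above the screen-wide mean of compound activation plus 3 SD, cut at about 130% in these data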
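Test system: STAT3-luciferase reporter U3A cells; Detection: reporter luminescence signal; Times: 1 h compound pre-exposure, 6 h IL-6 stimulation, 37 °C; Benchmarks: IL-6-only high control; Also added: IL-6 stimulus at 33 ng/mL final.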
STAT3 blocker = STAT3 signaling inhibition; U3A cells, IL-6 STAT3-luciferase reporter, luminescence; host cell line lacks STAT1; inhibition, % at 5.5 µM; 190,000 tested, 0.89% active; AID 862;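 active = inhibition above the mean inhibition across all screened compounds plus 3 SD, cut at about 44% in these data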
STAT1 inh = inhibitors of IFN-gamma induced STAT1 signaling | NIH 3T3 STAT1-luciferase reporter, luminescence | inhibition, % at 5.5 µM | 200,000 tested, 0.35% active;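 active = inhibition above a set limit, the mean inhibition across all tested compounds plus 3 SD, cut at about 34% in these data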
STAT1 act = STAT1 signaling activation | NIH 3T3 STAT1-luciferase reporter, IFN-gamma, luminescence; 100% = IFN-gamma alone, no compound | activation (% of control), % at 5.5 µM | 200,000 tested, 2.6% active;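 active = activation above the screen-wide mean activation plus 3 SD, cut at about 130% in these data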
APP 5'UTR act = activates APP 5'UTR luciferase reporter; SH-SY5Y APP 5'UTR luciferase reporter, luminescence; zero percent = DMSO vehicle wells; activation, % at 2 µM; 190,000 tested, 1% active; AID 1276;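 active = activation above a set limit, based on mean plus 3 SD of controls, cut at about 140% in these data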
NF-kB expr up = NF-kB expression increase, human neuronal cells; NF-kB reporter expression; active compounds read high; fold change at 12.5 µM; 190,000 tested, 1.6% active; in the data active = fold change above about 3.3
Numbers stand for hits; – = inactive; · = no result shown. A selection: hits, their analogues and other compounds. The true share with any hit is near 4.9%.

SMILES | STAT3 activator | STAT3 blocker | STAT1 inh | STAT1 act | APP 5'UTR act | NF-kB expr up
CSCc1ccc(C(=O)NCc2ccc(C)cc2)cc1 | – | – | – | – | – | –
CN1CCN(Cn2cc(/C=C/C(=O)c3ccccc3)c3ccccc32)CC1 | – | – | – | 131.2 | 165.0 | 12.8
O=C1C(Cc2cccc([N+](=O)[O-])c2)SC(=Nc2ccccc2)N1c1ccccc1 (configuration not stated) | – | – | – | – | – | –
Cc1cccc(-n2c(=S)[nH]c3sc4c(c3c2=O)CCc2ccccc2-4)c1 | – | – | – | – | – | –
Cc1ccc(OCCOc2cccc(Br)c2)c([N+](=O)[O-])n1 | – | – | – | 132 | – | –
Cc1cc(NC(=O)CCCN2C(=O)c3cccnc3C2=O)ccc1Br | – | – | – | – | – | –
O=C(COC(=O)c1c2c(nc3ccccc13)CCCCC2)c1ccc(Cl)s1 | – | – | – | – | – | –
CC(=O)Nc1cc(S(=O)(=O)Nc2ccccc2C)c(C)cc1C | – | – | – | – | – | –
CCOC(=O)CN1C(=O)C(Sc2n[nH]c(-c3ccc(O)cc3)n2)CCc2ccccc21 (configuration not stated) | – | – | – | – | – | –
O=C1[C@@H]2Cc3c([nH]c4ccccc34)[C@@H](c3ccccc3)N2C(=O)[C@@H]2Cc3c([nH]c4ccccc34)[C@@H](c3ccccc3)N12 | 137 | – | – | – | – | –
CCN(Cc1ccccc1)C(=O)C(C)OC(=O)c1cc(S(=O)(=O)Nc2c(C)n(C)n(-c3ccccc3)c2=O)ccc1C (configuration not stated) | – | – | – | – | – | –
COCCNC(=O)c1ccc(-c2csc(C)n2)cc1 | – | – | – | – | – | –
CCOc1ccc2nc(NC(=O)C3CCCO3)sc2c1 (configuration not stated) | – | – | – | 140 | 158 | 4.7
Cc1ccccc1N=CC1=C(O)c2ccccc2C1=O | – | 99.2 | 80.3 | – | 140.3 | –
COc1ccc(-c2ccc(=O)n(Cc3ccc([N+](=O)[O-])cc3)n2)cc1 | 134 | – | – | – | – | –
N/C(=N\OC(=O)/C=C/c1ccccc1Cl)c1ccccn1 | – | 69.4 | 43.0 | – | – | 4.1
Cc1cccn2cc(-c3ccc(Cl)cc3)nc12 | – | – | – | – | 254 | 9.6
CC(=O)c1c(C)nc(-c2ccccc2)nc1N | – | – | – | – | – | –
Cc1csc(NC(=O)CSc2nsc(SCC(=O)Nc3nc(C)cs3)c2C#N)n1 | – | – | – | 132.0 | – | –
O=C(Nc1ccc(N2CCN(C(=O)c3ccc(Cl)cc3)CC2)cc1)c1ccc([N+](=O)[O-])o1 | – | – | – | 139.0 | – | –
O=C(Cc1cccs1)N/N=C/C=C/c1ccccc1 | – | – | – | – | – | –
CCCCc1ccc(-n2c(Cc3cccs3)n[nH]c2=S)cc1 | – | – | – | – | – | –
CC(C)(C)OC(=O)NNC(=O)Nc1ccccc1C(F)(F)F | – | – | – | – | – | –
CC(=O)Nc1ccc(S(=O)(=O)NCC(=O)OCC(=O)N2CCN(c3ccccc3)CC2)cc1 | – | – | – | – | – | –
O=C(Nc1nc2ccc(C(=O)N3CCCCC3)cc2s1)C1CCCCC1 | – | – | – | – | – | –
SMILES | STAT3 activator | STAT3 blocker | STAT1 inh | STAT1 act | APP 5'UTR act | NF-kB expr up
O=c1c2cc(-c3ccccc3)sc2ncn1/N=C/c1ccco1 | – | – | – | 129 | – | –
CC(=O)Nc1ccc2nc(NC(=O)COc3ccccc3Cl)sc2c1 | – | – | – | 129.8 | – | –
Cc1ccnn1CCC(=O)N1CCCC(CCC(=O)N2CCN(c3ccccn3)CC2)C1 (configuration not stated) | – | – | – | – | – | –
Cc1ccc2c(Cl)c(C(=O)NCC3CCCO3)sc2c1 (configuration not stated) | – | – | – | 132.0 | – | 3.9
N#C/C(=C1/CCCCCN1)c1nc2ccccc2[nH]1 | – | – | – | 130 | – | –
CCOc1ccc(NC(=S)C(C#N)=C2N(C)c3ccccc3N2C)cc1 | – | – | – | – | – | –
Cc1cc(NC(=O)c2ccccc2)sc1C | – | – | – | 131 | 154 | 5.3
O=C(Cc1cccs1)Nc1nc2c(s1)CCCC2 | – | – | – | 131.1 | – | 6.07
c1ccc2nc(-c3nc4ccccc4o3)ccc2c1 | – | 80 | 38 | – | – | –
Cc1cccn2cc(-c3c[nH]c4ccccc34)nc12 | 140 | – | – | 134 | – | –
CCCc1nc2ccc(NC(C)=O)cc2c(=O)n1Cc1ccc(Cl)cc1 | – | – | – | 142.6 | – | 3.66
COc1cc(NC(=S)NCc2ccc(S(N)(=O)=O)cc2)c(OC)cc1Cl | – | – | – | – | – | –
CCOC(=O)/C(N=Nc1ccc2c(c1)OCO2)=C(\C)O | – | – | – | 137.0 | – | –
Cc1ccc2nc3cc([N+](=O)[O-])cc([N+](=O)[O-])c3cc2c1 | – | – | – | – | – | 5.3
CCOc1ccc(OCCCC(=O)O)cc1 | – | – | – | – | – | –
CCCN(CCC)CC(O)Cn1cc(/C=C/C(=O)c2ccccc2)c2ccccc21 (configuration not stated) | – | – | – | – | – | –
Cc1ccc(-c2cc(C(=O)NCC3CCCO3)no2)cc1 (configuration not stated) | – | – | – | – | – | –
Fc1ccc(-c2cnn3c(-c4ccncc4)ccnc23)cc1 | – | – | – | 147.7 | 199.1 | 6.42
CC1CCN(c2ccc(C(=O)NCCc3ccccc3)cn2)CC1 | – | – | – | 132 | – | –
Cc1ccccc1C(=O)N/N=C/c1ccccn1 | – | – | – | 136 | – | –
Cc1nc2ccc([N+](=O)[O-])cc2nc1C | – | – | – | – | – | –
Cc1nn(-c2ccccc2)c(N)c1N=Nc1cccnc1 | – | – | – | 132.9 | – | –
CCOc1ccc(NC(=O)Cn2cncc2-c2ccc([N+](=O)[O-])cc2)cc1 | – | – | – | – | – | –
N#CC1=C(N)Oc2cc(N)ccc2C1c1cccnc1 (configuration not stated) | – | – | – | – | – | –
COc1cccc(-c2nnc3n2N=C(c2cc(OC)ccc2OC)CS3)c1 | – | – | – | – | – | –
SMILES | STAT3 activator | STAT3 blocker | STAT1 inh | STAT1 act | APP 5'UTR act | NF-kB expr up
O=C(Nc1ccc2c(c1)OCO2)Nc1ccccn1 | – | – | – | 148 | – | –
CS(=O)(=O)c1ccc(C(=O)NCCN2C(=O)S/C(=C\c3cccnc3)C2=O)cc1[N+](=O)[O-] | – | – | – | – | – | –
CN(C)N1C(N)=C(C#N)C(c2cccc3ccccc23)C2=C1CC(c1ccccc1)CC2=O (configuration not stated) | – | – | – | – | – | –
O=S(N1CCc2ccccc21)C12CC3CC(CC(C3)C1)C2 (configuration not stated) | – | – | – | – | – | –
CC1=NN(c2ccccc2)C(=O)/C1=C/c1cccs1 | – | – | – | – | – | –
Fc1ccc(-c2nc3c(Cl)cc(C(F)(F)F)cn3c2Cl)cc1 | 134 | – | – | – | – | –

Bioassay records from PubChem.
